Data as given in ChEMBL document CHEMBL4138310 (J Med Chem, 2018).

Tests used:
[1] = Ratio of EC50 for inhibition of protease L10F/V32I/M46I/I47V/Q58E/I84V mutant in HIV1 A17 infected in human MT4 cells to EC50 for wild-type HIV-1 pNL4-3 infected in human MT4 cells; format: functional, Human immunodeficiency virus 1
Summary of the method: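 Ratio of EC50 values from MT-4 cytopathic-effect MTT assays (5 days, 37 °C, triplicate, median-effect fit). Numerator is LPV-resistant strain A1711, denominator is wild-type HIV-1 pNL4-3.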

[2] = Ratio of EC50 for DRV-resistant protease V32I/L33F/I54M/I84V mutant in HIV1 transfected in 293T cells to EC50 for wild-type HIV-1 pNL4-3 infected in CMVdeltaR8.91 transfected 293T cells; format: functional, Human immunodeficiency virus 1
[3] = molecular target: Protease (Human immunodeficiency virus 1) (UniProt Q9YQ12); assay: Inhibition of recombinant HIV1 protease at 1 nM using H-Lys-Ala-Arg-Val-Tyr-Phe(p-NO2)-Glu-Ala-Nle-NH2 as substrate preincubated for 5 mins followed by substrate addition measured after 3 hrs by fluorescence-based assay
Summary of the method: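 Recombinant HIV-1 protease (40 ng/mL stock in pH 5.0 acetate/EDTA/NaCl/2-mercaptoethanol/NP-40/glycerol) mixed with inhibitor (10 nM solution in DMSO) in 200 mM MES-NaOH pH 5.5 with 2 mM DTT, 2 mM EDTA and 1 M NaCl. Preincubated 5 min at 37 °C, then 1.0 mM substrate solution added and incubated 3 h at 37 °C. Stopped with 1 N HCl. The Lys-Ala-Arg-Val-Tyr-OH product was quantified by RP-HPLC with fluorescence (Ex 275, Em 305 nm). Single determination.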

[4] = Cytotoxicity against human MT4 cells after 5 days by MTT assay; format: cell-based; settings: read-out: TD50
Summary of the method: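 Uninfected MT-4 cells given compound at several concentrations in 1% DMSO solution with 10% FBS. Incubated 5 days at 37 °C in CO2, in triplicate. Viability read by MTT optical density, with TD50 taken as the cytotoxic measure.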

[5] = Ratio of EC50 for DRV-resistant protease V32I/L33F/I54M/V82I mutant in HIV1 transfected in 293T cells to EC50 for wild-type HIV-1 pNL4-3 infected in CMVdeltaR8.91 transfected 293T cells; format: functional, Human immunodeficiency virus 1
Summary of the method: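 Ratio of IC50 values from the 293T luciferase reporter lentiviral vector assay. Numerator is vector carrying DRV-resistant protease (V32I/L33F/I54M/I84V or V32I/L33F/I54M/V82I), denominator is wild-type pNL4-3-based vector.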

[6] = tested on: Human immunodeficiency virus 1; assay: Antiviral activity against wild-type HIV1 pNL4-3 infected in CMVdeltaR8.91 transfected 293T cells after 48 hrs by lentiviral vector-based luciferase reporter gene assay; format: functional, organism-based; settings: Human immunodeficiency virus 1, pNL4-3, HEK-293T
Summary of the method: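 pNL4-3-based luciferase reporter lentiviral vector made by transfecting 293T cells with pCMV-ΔR8.91 (wild-type or V32I/L33F/I54M/V82I or V32I/L33F/I54M/I84V protease) plus luciferase transfer and envelope plasmids, with or without inhibitor. After 48 h, fresh 293T cells infected with vector. IC50 for suppression of luciferase transduction taken from dose-response curve.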

[7] = tested on: Human immunodeficiency virus 1; assay: Antiviral activity against wild-type HIV1 pNL4-3 infected in human MT4 cells assessed as inhibition of virus-induced cytopathic effect after 5 days in absence of human serum by MTT assay; format: functional, organism-based; settings: Human immunodeficiency virus 1, pNL4-3, MT4, 120 h
Summary of the method: (§1)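 MT-4 cells inoculated with HIV-1 pNL4-3, then given an equal volume of compound at several concentrations in 1% DMSO solution with 10% FBS. Incubated 5 days at 37 °C in CO2, in triplicate. MTT read by optical density, percent reduction of cytopathic effect calculated, and EC50 fitted to the median-effect equation. Values averaged over n = 3; the 50% human serum condition was run alongside.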

[8] = tested on: Human immunodeficiency virus 1; assay: Antiviral activity against wild-type HIV1 pNL4-3 infected in human MT4 cells assessed as inhibition of virus-induced cytopathic effect after 5 days in presence of 50 % of human serum by MTT assay; format: functional, organism-based; settings: Human immunodeficiency virus 1, pNL4-3, MT4, 120 h; summary of the method: as §1
[9] = tested on: Human immunodeficiency virus 1; assay: Ratio of EC50 for wild-type HIV1 pNL4-3 infected in human MT4 in presence of 50% of human serum to EC50 for wild-type HIV-1 pNL4-3 infected in human MT4 in absence of human serum; format: functional
Summary of the method: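 Serum binding effect calculated as the pNL4-3 EC50 in 50% human serum divided by the EC50 in 0% serum, using MT-4 cytopathic-effect MTT assays run for 5 days at 37 °C.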

COc1cccc2cc(C(=O)N[C@H](C(=O)N[C@@H](Cc3ccccc3)[C@H](O)C(=O)N3CSC(C)(C)[C@H]3C(=O)NCc3c(C)cccc3C)[C@H]3CCOC3)oc12
Ratio EC50 [1]: >8 | Ratio EC50 [2]: 0.7 | inhibition [3]: 97% | CC50 at 120 h [4]: 11000 nM | Ratio EC50 [5]: 0.2 | EC50 [6]: 1.71 nM | EC50 [7]: < 3 nM | EC50 [8]: 80 nM | Ratio EC50 [9]: >27
